Measured values of several laboratories.
Compare with care: the assays were run in different laboratories.
Read-out: microbial growth

CC1=NN(CNc2ccc(Cl)cc2)C(=O)C1=NNn1c(-c2ccccc2)nc2ccccc2c1=O
MIC (Micrococcus luteus; broth dilution; 24 h): 103 µM

O=C(O)CN1C(=O)/C(=C/c2ccc(-c3ccc(N(c4ccccc4)c4ccccc4)cc3)c3ccccc23)SC1=S
MIC (Micrococcus luteus; broth dilution; ATCC10240): 31.3 µg/mL

O=C1NC(=O)/C(=C/c2ccc3c(c2)OC(F)(F)O3)S1
MIC (Staphylococcus aureus; NCTC8325): > 30 µM

O=C1NC(=S)N/C1=C\c1c2ccccc2c(-c2ccc(N(c3ccccc3)c3ccccc3)cc2)c2ccccc12
MIC (Micrococcus luteus; broth dilution; ATCC10240): > 1000 µg/mL

Cc1ncc([N+](=O)[O-])n1CCO
MIC (Lactobacillus acidophilus; agar dilution; 48 h): > 16 µg/mL

N#Cc1c(O)c2c(-c3ccc(-c4ccccc4O)cc3)csc2[nH]c1=O
MIC (Staphylococcus aureus; NCTC8325): > 30 µM

C/C=C(\C)c1cc(OC(=O)c2c(O)c(C)c(O)c(Cl)c2/C(C)=C/C)c(C)c(O)c1C(=O)O
MIC (Micrococcus luteus; broth dilution; ML01): 32 µg/mL

O=C1NC(=S)S/C1=C\c1c2ccccc2c(-c2ccc(N(c3ccccc3)c3ccccc3)cc2)c2ccccc12
MIC (Micrococcus luteus; broth dilution; ATCC10240): > 1000 µg/mL

CNC(=O)c1cc(Oc2ccc(NC(=O)Nc3c(C)cccc3Cl)cc2)ccn1
MIC (Staphylococcus aureus; NCTC8325): > 100 µM

O=C(O)c1cn(C2CC2)c2cc(N3CCNCC3)c(F)cc2c1=O
MIC (Micrococcus luteus; broth dilution; 24 h): 0.57 µM

CCc1cc(Nc2cc(=O)n(CCCCO)c(=O)[nH]2)ccc1C
MIC (Lactobacillus acidophilus; agar dilution; 48 h): 32 µg/mL

O=C(O)CN1C(=O)/C(=C/c2c3ccccc3c(-c3ccc(N(c4ccccc4)c4ccccc4)cc3)c3ccccc23)SC1=S
MIC (Micrococcus luteus; broth dilution; ATCC10240): 125 µg/mL

Cc1cnc(-c2cnc(NCCNc3ccc(C#N)cn3)nc2-c2ccc(Cl)cc2Cl)[nH]1
MIC (Staphylococcus aureus; NCTC8325): > 30 µM

CC1=NN(CNc2ccccc2[N+](=O)[O-])C(=O)C1=NNn1c(-c2ccccc2)nc2ccccc2c1=O
MIC (Micrococcus luteus; broth dilution; 24 h): 50.4 µM

COC(=O)c1sc(C(C)(C)C)cc1NC(=O)Nc1ccc(C)cc1
MIC (Staphylococcus aureus; NCTC8325): > 100 µM

O=C(O)CN1C(=O)/C(=C/c2c3ccccc3c(-c3ccc(N(c4ccccc4)c4ccccc4)cc3)c3ccccc23)NC1=S
MIC (Micrococcus luteus; broth dilution; ATCC10240): > 1000 µg/mL

CC1(C)S[C@@H]2[C@H](NC(=O)[C@H](N)c3ccccc3)C(=O)N2[C@H]1C(=O)O
MIC (Bifidobacterium longum; broth dilution; ATCCBAA999): 0.25 µg/mL
